ChEMBL document CHEMBL4513216, “Probing the Open Global Health Chemical Diversity Library for Multistage-Active Starting Points for Next-Generation Antimalarials” (ACS Infect Dis, 2020)

Test: Toxicity liver stage against HepG2, at 10uM
Type: cell-based
Set-up: test concentration 10 uM, cell line HepG2-A16-CD81EGFP
Conditions: human, HepG2-A16-CD81EGFP cells; read-out: INHIBITION
Procedure, shortened: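 Uninfected HepG2-A16-CD81EGFP cells, 3 × 10^3 per well, 1536-well, plated on prespotted compound at 10 μM final, parasite-free screening media added to match infected plates; puromycin 10 μM positive, DMSO 0.5% negative; run in parallel with 48 h PbLuc assay at 37 °C, 5% CO2; viability by CellTiter-Glo luminescence, normalized to controls.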

SMILES | cytotoxicity at 10 µM [%]
O=C(Nc1ccc(F)c(Br)c1)N1CCCC1 | 2.32
COCc1ccc(C(=O)N2CC[C@@](O)(COC)C(C)(C)C2)o1 | -2.69
O=C(C1CCCCC1)N1CCN(Cc2nc(-c3ccco3)no2)CC1 | -1.01
O=c1ccc(-c2cccs2)nn1CN1CCCCCC1 | -5.51
CNS(=O)(=O)c1ccccc1N1CCN(C(C)C(=O)OC)CC1 (stereo unspecified) | 0.375
Cc1nc(C(=O)N2CC[C@@]3(C[C@H](NS(C)(=O)=O)CCO3)C2)cs1 | -72.9
CCN(Cc1ccncc1)S(C)(=O)=O | 14.4
OCCn1cc(CN2CCN(CCOc3ccccc3)CC2)cn1 | -8.43
O=C(NCCn1ccnc1)c1csc(Br)c1 | 13
N#Cc1cc(Cn2cnc(C3CCC3)cc2=O)ccc1F | -0.908
Cc1cc(C(F)(F)F)nc(C2(C)CCCN2CC(N)=O)n1 (stereo unspecified) | 6.62
CCCc1cc(CN(C)C2CC(C)(C)NC(C)(C)C2)n[nH]1 | -16.7
CC(=O)N1CC(C(=O)NC(C)c2cnn(C)c2C)C1 (stereo unspecified) | 4.65
CN(C)S(=O)(=O)N1C[C@H]2CC[C@@H](C1)N(CCC(=O)NCc1ccco1)C2 | -6.74
O=C(NCCc1ccc(F)cc1)NC1CCCc2c1cnn2CCO (stereo unspecified) | -3.46
CCOc1ccc(C(=O)CCC(=O)N(C)Cc2noc(C)n2)cc1C | -4.34
[O-][S+](CCN1CCc2[nH]nc(C(F)(F)F)c2C1)c1ccccc1 (stereo unspecified) | -9.92
Cc1cc(C)n(CC(C)NC(=O)c2cc(C(C)C)on2)n1 (stereo unspecified) | 0.5
Cc1cnn(CC2CN(CC(=O)N(C)c3nccs3)CCO2)c1 (stereo unspecified) | 0.385
COC1COC2(CCN(CC3CC3)CC2)C1 (stereo unspecified) | -103
CCS(=O)(=O)N1CCC(n2nc(-c3cc(C)oc3C)ccc2=O)CC1 | 8.82
Cc1ccsc1CN(C)C(=O)c1cc2c([nH]c1=O)CCCC2=O | -5.36
Cc1ccc(-n2nnc(CC(=O)N3CCSCC3)c2C)cc1 | -13.1

SMILES | cytotoxicity at 10 µM [%]
O=C(Nc1nccs1)NC1CCN(Cc2ccccc2)C1 (stereo unspecified) | -9.93
CNC(=O)C(CCSC)NC(=O)c1ccc2ccccc2n1 (stereo unspecified) | -1.35
COCC(=O)N1C[C@H]2CNC[C@@]2(C(=O)NCc2cccc3[nH]ccc23)C1 | 6.65
O=C(NCC1CCC2(CCNCC2)O1)C1CC1 (stereo unspecified) | -5.01
CC(C)NC(=O)c1nc2c(s1)CCCN2Cc1ccccc1 | 18.3
COC(=O)c1ccc(-c2cc(C(F)(F)F)cc(N(C)C)n2)cc1 | -0.409
CN(C)Cc1cnc2n1CCN(C(=O)NCc1ccccc1)CC2 | -6.41
CC(C)(O)CN1CCN(C(=O)c2ccn(-c3cccc(F)c3)n2)CC1 | -3.53
CNS(=O)(=O)CC(=O)NC(c1cc(C)sc1C)C(C)C (stereo unspecified) | 0.918
OCCN(Cc1ccno1)Cc1cc(Br)ccc1F | 6
CCn1cc2c(n1)C(COC)CN(Cc1ccccn1)C2 (stereo unspecified) | -3.73
Cc1ccc(C(=O)N2CCCC2c2nnc3n2CCCCC3)s1 (stereo unspecified) | -0.208
Cc1ccc(NC2CCN(C(=O)c3cc4c(s3)CCC4)CC2)nn1 | -3.48
Cc1cn(Cc2ccc(F)cc2)nc1N | -8.99
c1ccc(-c2nc3c(c(NCCn4ccnn4)n2)CCNCC3)nc1 | -51.1
CN1CC(=O)N(c2cccnc2)CC12CCN(C(=O)c1cccnc1)C2 (stereo unspecified) | 2.25
Cn1cc(C2CC3(CCN(C(=O)c4ccsc4)CC3)NC2=O)cn1 (stereo unspecified) | -3.7
Cc1ccc(C)c2c(O)cc(CN3CCC(c4nncn4C)CC3)nc12 | -2.24
O=C(NCCNc1ncccn1)c1ccc(Br)cc1 | -0.628
Cc1cc2ccncc2n1CC1(O)CCN(C(=O)c2ccccn2)CC1 | 0.166
Cc1c(-c2nc(-c3cccc(CN4CCOCC4)c3)no2)cnn1C | -0.988
Cc1cc(NC(=O)CCN2CCn3c(nnc3C3CC3)C2)no1 | 7.11
O=C(N1CCCC1)N1C[C@H]2CCC[C@@]2(COCc2ccccn2)C1 | -106

SMILES | cytotoxicity at 10 µM [%]
CCn1c(C)cc(C(=O)N2CCCC(n3ccnc3C)C2)c1C (stereo unspecified) | -1.51
CC(NC(=O)NCCCc1n[nH]c(N)c1C#N)c1cccc(Cl)c1 (stereo unspecified) | -4.14
COCc1cc(N2CCOC(c3ccc(F)cc3)C2)ncn1 (stereo unspecified) | -0.987
Cn1ccc(C(=O)NC2CCC23CCN(Cc2cnn(C)c2)CC3)c1 (stereo unspecified) | -146
CC(C)CNC(=O)c1ccc(NC(=O)NC2CC2)cc1Cl | 2.56
CCCc1n[nH]c(C2CN(C(=O)CCCn3cccn3)CCO2)n1 (stereo unspecified) | -7.87
O=C(CN1CCCC(c2ccn[nH]2)C1)Nc1nc2c(s1)CCC2 (stereo unspecified) | -42.4
Cc1nc2ccc(-n3ncnc3[C@@H]3CCCN3S(C)(=O)=O)cc2s1 | -11.5
COCC(C)NC(=O)N1CCN(S(C)(=O)=O)CC1 (stereo unspecified) | -6.53
CN(C)CC(=O)N1CC2(CCN(Cc3ccccc3)C2)C1 | 5.62
Cc1nc(C(C)C)ncc1C(=O)N1CCC(c2ccccc2C(=O)O)C1 (stereo unspecified) | 1.93
CC(C)c1nc2c(n1C)CCN(CC(=O)Nc1ccc(Cl)cn1)C2 | 0.241
COc1cc(C)ccc1OCc1nc(C(=O)N2CCCNC(=O)C2)co1 | -44.5
O=C(CN1CCOc2ccccc2C1)N1Cc2cnn(CCO)c2C1 | -3.24
O=C(c1ccc2c(c1)CCO2)N1CCN(c2cnccn2)CC1 | -14.4
Cc1cn2c(n1)CCC(NC(=O)c1cc(C3CC3)[nH]n1)C2 (stereo unspecified) | -16.9
CCCc1cc(NC(=O)c2cc(N3CCNC3=O)c(F)cc2F)n[nH]1 | 12.3
CCn1c(N)nc2cc(C(=O)N3CCC(N4CCCC4)CC3)cnc21 | -1.56
CCc1nc(CC(=O)N2CCn3c(nnc3C(F)(F)F)C2)cs1 | -9.29
CCN(CC)CCCNc1nc(C)nc2c1CCN(C)C2 | 3.19
Cc1cn[nH]c1C1CCCN1Cc1ccc(F)c(F)c1 (stereo unspecified) | 4.14
Cn1ccc(C(=O)NCc2cccc(CN3CCCC3)c2)cc1=O | -3.07
CCC(CNC(=O)NC1CCN(C)CC1)Oc1ccccc1Cl (stereo unspecified) | 5.47

SMILES | cytotoxicity at 10 µM [%]
COc1ccc2c(ccn2CCC(=O)NCCC(=O)O)c1 | 6.81
Cc1cc(C(C)NC(=O)CCN2C(=O)c3ccccc3C2=O)c(C)o1 (stereo unspecified) | -7.82
Cn1cc(CN2CCC(F)(F)C3(CCN(c4ncccn4)C3)C2)cn1 (stereo unspecified) | -0.58
CCc1ncnc2c1CCN(S(=O)(=O)c1ccccc1)CC2 | -96.8
Cc1noc(C)c1S(=O)(=O)N(C)Cc1nn(C)c(Cl)c1Cl | -6.01
O=C(Cc1ccccn1)N1CC[C@]2(C[C@@H](Oc3ncccc3F)CO2)C1 | -5.79
CC(NCc1ccc(OCC(N)=O)cc1)c1ccc(Cl)cc1Cl (stereo unspecified) | 13.1
Cc1nn(C)c(C)c1C1CCCN1CC(=O)NCc1ccco1 (stereo unspecified) | -12.4
CCc1ncncc1C(=O)NCCNc1ncnc2sccc12 | -5.68
CCC[C@@H]1CN(C(=O)Cc2sc(C)nc2C)C[C@H]1C(=O)O | -125
Cc1noc(C2CCN(C(=O)c3ccc(N(C)C)nc3)CC2)n1 | -5.95
CCOc1ccc2[nH]c(=O)c(CN3CCC(n4cnnc4)CC3)cc2c1 | -0.966
O=C(O)c1ccn(COc2c(Cl)cccc2Cl)n1 | 8.71
Cc1cccc(NCc2nn(C)c(=O)[nH]2)c1 | 2.6
CN(C)C(=O)N1Cc2nnn(C)c2C(COCc2cccnc2)C1 (stereo unspecified) | 10.8
COC(=O)c1ccc(N2CCN(C(=O)c3ccc(=O)n(C)c3)CC2)cc1 | -43.9
Cc1ccc(CNC(=O)c2cc(C)n(C)n2)o1 | 0.25
CCOc1ccc2oc(-c3cn(C)nc3C)c(O)c(=O)c2c1 | 7.72
COc1cccc(COCC(=O)NC(C(N)=O)c2ccccc2)c1 (stereo unspecified) | -3.73
Cc1ccc(C2CCCN2S(=O)(=O)N(C)Cc2nccn2C)o1 (stereo unspecified) | -0.787
Cc1ccc(CNc2cc(N3CCCC3CO)ncn2)s1 (stereo unspecified) | -2.9
CNC(=O)c1ccc(CNC(=O)c2cc(C(C)C)n(C)n2)cc1 | -9.71
CCN(CC)Cc1ccc(C(=O)N2CCCC2Cn2cccn2)o1 (stereo unspecified) | -10.5

SMILES | cytotoxicity at 10 µM [%]
CC(C)C[C@H](N)c1nnc(SCC(=O)Nc2ccc(Br)cc2)o1 | -4.99
O=C(NCc1ccnc(C2CCCOC2)n1)c1cccs1 (stereo unspecified) | 0.44
OCCOCCNCC1(c2ccc(F)cc2)CCOC1 (stereo unspecified) | -147
COCCCNc1ncc(-c2cccc(F)c2)c(-c2nccn2C)n1 | 8.97
CS(=O)(=O)N1CCc2sc(C(=O)NCc3ccccc3)cc21 | 0.997
c1ccc(Cc2nnc(CN3CCCCC3Cn3cncn3)o2)cc1 (stereo unspecified) | -20.4
Cc1cc(C(=O)N2CCC(CCC(=O)NCCN(C)C)CC2)ccc1O | 5.38
Cc1ccc(CN2C[C@@H]3COC[C@H](NS(C)(=O)=O)[C@@H]3C2)o1 | 0.415
CC(C)c1ncc(Cl)c(C(=O)N2CCN(C3CCCC3)CC2)n1 | 8.69
O=C(Cc1nc(-c2ccncc2)n[nH]1)NCCCN1CCOCC1 | -1.8
CCN(Cc1cc(Cl)ccc1OC)Cc1nccn1C | 1.87
CN(Cc1ccccn1)C(=O)[C@H]1CO[C@H]2CCN(CC3CC3)C[C@H]2C1 | -105
COCCN1CC[C@H]2CN(Cc3ccc(C)s3)C[C@@H]2C1=O | -3.72
Cc1c(C)n(Cc2ccccn2)c2nc3c(c(N)c12)CCCCC3 | 3.3
CN(C)C(=O)CO[C@@H]1CN(Cc2ccccc2)[C@@H]2CCCO[C@@H]21 | 3.09
COc1ccc(C[C@H]2CN(C(=O)c3ccncc3)CC[C@@H]2OC)cc1 | 5.75
Cc1ccc(C(O)CN(C)Cc2cnn(C)c2)cc1C (stereo unspecified) | -5.37
O=C(CCn1c(C(F)F)cc2cccnc21)NC1CCCCC1 | -27.9
CCc1noc(CN(C)CCC(=O)Nc2ccc(C#N)c(Cl)c2)n1 | 22.5
